# Screens (PubChem)
# HTR5A inv ag: HTR5A inverse agonism, opioid heterodimer counter-screen | AID 504634 | inhibition, % at 9.3 µM | P47898 | HTR5A cell line, luminescence | 340,000 tested, 0.083% active; in the data active = inhibition mostly above about 23%, no sharp cut-off; inactive = mostly below about 18%;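 also: 0% = cells with DMSO and 100% = no-cell wells with DMSO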
# HTR5A ag: counter-screen for OPRM1-OPRD1 agonists: human HTR5A agonism | activation, % at 9.3 µM | 340,000 tested, 0.61% active | P47898 | HTR5A agonist assay, luminescence, cell-based; in the data active = activation mostly above about 9.5%, no sharp cut-off; inactive = mostly below about 7.6%;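 also: 0% = cells with vehicle only and 100% = reference agonist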
# MC4R barr agon: activates human MC4R beta-arrestin recruitment. P32245. U2OS MC4R beta-arrestin complementation, luminescence; percent of melanotan II response, DMSO zero. activation, % at 8.9 µM. 360,000 tested, 0.98% active;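 active = activation above a per-plate cutoff, the mean activation of sample wells on that plate plus 3 SD, cut at about 8% in these data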
# Target sequence (P32245 whole entry, looked up): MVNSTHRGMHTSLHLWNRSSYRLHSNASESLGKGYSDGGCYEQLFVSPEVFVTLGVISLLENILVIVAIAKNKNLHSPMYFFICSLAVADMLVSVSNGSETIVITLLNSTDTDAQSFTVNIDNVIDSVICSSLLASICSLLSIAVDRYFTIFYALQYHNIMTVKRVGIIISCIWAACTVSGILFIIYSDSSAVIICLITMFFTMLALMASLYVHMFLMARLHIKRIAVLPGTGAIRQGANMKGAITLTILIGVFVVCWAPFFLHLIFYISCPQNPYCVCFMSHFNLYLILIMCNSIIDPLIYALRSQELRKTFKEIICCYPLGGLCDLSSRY
# MOR-DOR inv ag: inverse agonist of human OPRM1-OPRD1 heterodimerization. AID 504357. 340,000 tested, 0.21% active. inhibition, % at 9.3 µM. cell-based MOR-DOR heterodimer luminescence, inverse agonism; in the data active = inhibition above about 22%, passing the limit was not always enough;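 also: 0% = cells with DMSO and 100% = wells without cells with DMSO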
# MC4R antagonist: antagonists of human melanocortin 4 receptor (MC4R); P32245; MC4R-expressing cells, MTII-stimulated cAMP, LANCE TR-FRET; inhibition, % at 6.5 µM; 360,000 tested, 0.48% active; AID 540295;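 active = inhibition above its plate's cutoff, the mean of tested wells on that plate plus 3 SD, cut at about 29% in these data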;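 also: 0% = Melanotan II alone and 100% = Melanotan II plus saturating MCL0020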
#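 Assay system: human MC4R-expressing U2OS cells; reagent: Melanotan II stimulation of cells; dosing: 6.5 µM single dose; timing: compound 30 min, challenge 1 h, detection 1 h; signal: TR-FRET cAMP assay; replicates: one well per compound, no replicates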
# OPRM1-OPRD1 ag: OPRM1-OPRD1 heterodimerization agonism | P35372+P41143 | cells, luminescence | activation, % at 9.3 µM | 340,000 tested, 0.3% active; in the data active = activation above about 18%;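 also: 0% = vehicle-treated cells and 100% = reference agonist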
# OPRM1-D1 inv cf: OPRM1-OPRD1 heterodimer inverse agonism, confirmation. inhibition, % at 9.3 µM. cells expressing OPRM1/OPRD1 heterodimer, luminescence. 580 tested, 20% active. shares compounds with MOR-DOR inv ag; in the data active = inhibition above about 32%;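 also: 0% = cells with DMSO and 100% = wells lacking cells with DMSO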
# HTR5A inv ctr2: HTR5A inverse agonism, opioid heterodimer counter-screen; shares compounds with MOR-DOR inv ag; HTR5A-expressing cells, luminescence; inhibition, % at 9.3 µM; 580 tested, under 10 active; AID 504914; call rule not given here;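 also: 0% = cells with DMSO and 100% = no-cell wells with DMSO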
# The depositor's hits bear a star; i = inactive; x = not tested or not shown. An excerpt weighted towards active compounds, which were near 2.4% of everything screened.
SMILES,HTR5A inv ag,HTR5A ag,MC4R barr agon,MOR-DOR inv ag,MC4R antagonist,OPRM1-OPRD1 ag,OPRM1-D1 inv cf,HTR5A inv ctr2
Cc1cc(C(=O)COC(=O)CNS(=O)(=O)c2ccc3ccccc3c2)c(C)n1-c1ccccc1,11,-3,-2,-14,13,3,x,x
O=C(NNc1cc(Br)c(O)c(Br)c1)c1ccccc1,12,-9,1,79*,-3,-16,75*,22
COc1ccc(N(C(=O)/C=C/c2ccccc2)C2=CC3CCC(C2)N3C)cc1 (stereo not drawn),-2,1,0,12,-14,-2,x,x
CCCOc1nnnn1-c1ccccc1,13,-5,1,1,11,0,x,x
O=C(NC1CCN(S(=O)(=O)c2ccccc2)CC1)c1ccccc1,-1,0,-3,11,4,-2,x,x
CC(C)c1ccc(NC2CCCN(C(=O)c3ccsc3)C2)cc1 (stereo not drawn),9,3,-2,-4,16,1,x,x
O=C(CSc1ccc(Cl)cc1)NC(=O)c1ccccc1,-5,2,0,-15,2,4,x,x
Cc1ccc(C(=O)COC(=O)CN2C(=O)C3C4C=CC(C4)C3C2=O)cc1[N+](=O)[O-] (stereo not drawn),12,-4,0,38*,23,-5,-70,-15
COc1ccc(C(=O)CN2Cc3ccccc3C2=N)cc1,-16,11,-1,12,-4,-2,x,x
O=C(Nc1ccc(Cl)cc1)C(Cl)C(=O)c1ccccc1 (stereo not drawn),8,-3,0,37*,-6,-7,-385,-3
C/C(=N/NC(=O)C1CCCCC1)c1ccc([N+](=O)[O-])cc1,5,-1,-1,8,5,-2,x,x
c1ccc(C2OC3c4cccc5cccc(c45)C3N2c2ccccc2)cc1 (stereo not drawn),9,-4,1,38*,5,-8,-41,-2
C=CCCC(=O)N1CCC(CCC(=O)NC2CC2)CC1,-14,2,-2,13,4,-3,x,x
COc1ccc(C2=NOC(C)(c3nnc(-c4ccncc4)o3)C2)cc1 (stereo not drawn),-21,-2,0,14,-2,-3,x,x
Cc1ccc(N/N=C/c2c(O)cc(C)oc2=O)cc1,2,-1,-1,46*,-11,-9,44*,-6
O=C1NC[C@@H](c2ccccc2)OC(=O)[C@@H](Cc2ccc(F)cc2)CC/C=C/C[C@@H]1CC(=O)N(CCO)Cc1ccccc1,10,-6,-2,34*,5,-6,9,26
O=C(CNC(=S)NC(=O)c1cccs1)c1ccccc1,-20,7,-1,16,-12,-3,x,x
O=C(COC(=O)c1cc2ccccc2oc1=O)c1cccc([N+](=O)[O-])c1,13,-2,-3,47*,4,-9,46*,19
Cc1cc(C(=O)OCC(=O)c2cccc([N+](=O)[O-])c2)c2ccccc2n1,-3,-8,0,60*,10,-12,38*,18
Cc1cccc(C)c1NC(=O)C(NC=O)c1ccc(Cl)cc1 (stereo not drawn),-14,5,-4,33*,1,-7,3,2
COc1ccc(C)cc1S(=O)(=O)NC(C)C(=O)Nc1ccc2c(c1)OCO2 (stereo not drawn),-1,1,0,1,3,0,x,x
COc1cc(/C=C/C(=O)c2ccc(C)c([N+](=O)[O-])c2)cc(OC)c1O,19,-6,-3,20*,-2,-4,-9,17
COc1cccc2c1cc1c(=O)n(CC(=O)NCCCN3CCCCC3)nc(C)n12,7,0,-2,13,6,-2,x,x
Cc1ccc(C2C(C(=O)c3cc4ccccc4o3)=C(O)C(=O)N2CCN2CCOCC2)o1 (stereo not drawn),-5,0,1,42*,2,-7,-351,-19
CCC(=O)Oc1ccc(C(=O)Nc2cccc(C(=O)NCC(C)C)c2)cc1,4,-1,-4,32*,-6,-5,-47,-10
SMILES,HTR5A inv ag,HTR5A ag,MC4R barr agon,MOR-DOR inv ag,MC4R antagonist,OPRM1-OPRD1 ag,OPRM1-D1 inv cf,HTR5A inv ctr2
O=C(O)c1ccc(CS(=O)(=O)c2ccc(Br)cc2)cc1,7,-3,0,8,6,-2,x,x
CN(C)CCC(=O)N1C/C(=C/c2ccccc2)C(=O)/C(=C\c2ccccc2)C1,25,-6,-3,43*,1,-8,21,16
O=C(COc1ccccc1)NC(=S)Nc1cccc(NC(=O)c2ccccc2Cl)c1,4,-1,6,3,8,-1,x,x
Cc1cc(-c2ccc(Cl)cc2)oc(=O)c1NC(=O)c1ccccc1,5,5,0,0,0,0,x,x
Cn1c(SCC(=O)Nc2ccc3[nH]c(=O)[nH]c3c2)nnc1-c1ccccc1,8,-2,-5,6,-1,-1,x,x
CCn1cc(C(=O)NC(=S)Nc2ccccc2Br)cn1,10,-4,-4,-2,-2,1,x,x
CCOC(=O)c1ccc(-n2c(N)c(C(=O)NCC3CCCO3)sc2=S)cc1 (stereo not drawn),-8,-4,-2,34*,-2,-7,i,-32
O=S(=O)(NCc1ccccc1F)c1cccc(S(=O)(=O)N2CCOCC2)c1,-5,2,-2,10,9,-2,x,x
CC(=O)/C=C1/C(=O)Nc2ccccc21,5,-2,2,74*,-11,-14,71*,2
CCCCNC(=O)C1(C)CCCCN1Cc1ccc2ccccc2c1 (stereo not drawn),x,x,2,x,10,x,x,x
CC(=O)CCC(=O)OCC(=O)c1ccc(C(F)(F)F)cc1,4,5,-1,45*,10,-9,-1,13
O=c1oc2ccccc2c(NC2CCCCC2)c1NS(=O)(=O)c1ccc(Br)cc1,-18,-1,0,5,1,-1,x,x
CC1(C(=O)NCC2CCCCC2)CCN1CCc1ccccc1 (stereo not drawn),x,x,6,x,16,x,x,x
CCOC(=O)Cc1csc(NC(=O)CSc2nc(N)c3c(C)c(C)sc3n2)n1,-6,4,0,-11,13,2,x,x
COc1ccc(NC(=S)Nc2nc(CC(=O)Nc3ccccc3OC)cs2)cc1,26,-1,-2,36*,4,-7,-11,11
CCOC(=O)NC1(NC2CCCCC2)Oc2ccccc2O1,12,-1,-1,-7,-4,1,x,x
O=C(Oc1cc(Cl)cc(Cl)c1)c1cnc2n(c1=O)CCS2,-19,7,-1,14,10,-3,x,x
